Results as given in ChEMBL document CHEMBL4689842, “EUbOPEN Chemogenomics Library wave 1” (2021).

Test system: U2OS
Assay: Multiplex assay against U2OS
Type: toxicity, cell-based
Settings: human
Outline: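 Hoechst33342, BioTracker Green Microtubule Cytoskeleton Dye, MitoTracker Red and Annexin V Alexa Fluor 680 were added to live cells at seeding, and imaging on a CQ1 microscope at 37°C and 5% CO2 followed compound addition. Gating by CellPathfinder machine learning separated cells into Hoechst high-intensity objects or normal cells, then normal cells into healthy, pyknosed or fragmented nuclei, then pyknosed cells into mitotic or apoptotic. Per cents of healthy-nucleus cells are reported for the tubulin, mitochondrial-mass and membrane-permeability phenotypes.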

[1] = 12 h, 1 µM, compound concentration 1 uM, replicate 1
[2] = 12 h, 1 µM, compound concentration 1 uM, replicate 2
[3] = 12 h, 10 µM, compound concentration 10 uM, replicate 1
[4] = 12 h, 10 µM, compound concentration 10 uM, replicate 2
[5] = 24 h, 1 µM, compound concentration 1 uM, replicate 1
[6] = 24 h, 1 µM, compound concentration 1 uM, replicate 2
[7] = 24 h, 10 µM, compound concentration 10 uM, replicate 1
[8] = 24 h, 10 µM, compound concentration 10 uM, replicate 2
[9] = 48 h, 1 µM, compound concentration 1 uM, replicate 1
[10] = 48 h, 1 µM, compound concentration 1 uM, replicate 2
[11] = 48 h, 10 µM, compound concentration 10 uM, replicate 1
[12] = 48 h, 10 µM, compound concentration 10 uM, replicate 2

CC(C)NC(=O)N1CC[C@H](NC2=Nc3cc(F)ccc3N(CC(F)F)c3ccc(Cl)cc32)C1
Population Apoptotic (%) [1]: 50%
Population Fragmented Nuclei (%) [1]: 11%
Population Healthy Nuclei (%) [1]: 75%
Population Hoechst High Intensity Objects (%) [1]: 7%
Population Membrane Permeable-Phenotype (%) [1]: 7%
Population Mitochondria Different-Phenotype (%) [1]: 8%
Population Mitotic Cells (%) [1]: 50%
Population Normal (%) [1]: 92%
Population Pyknosed Nuclei (%) [1]: 13%
Population Tubulin-Different-Phenotype (%) [1]: 19%
Total Cell Count [1]: 469
Population Apoptotic (%) [2]: 33%
Population Fragmented Nuclei (%) [2]: 5%
Population Healthy Nuclei (%) [2]: 89%
Population Hoechst High Intensity Objects (%) [2]: 9%
Population Membrane Permeable-Phenotype (%) [2]: 4%
Population Mitochondria Different-Phenotype (%) [2]: 18%
Population Mitotic Cells (%) [2]: 66%
Population Normal (%) [2]: 90%
Population Pyknosed Nuclei (%) [2]: 5%
Population Tubulin-Different-Phenotype (%) [2]: 14%
Total Cell Count [2]: 293
Population Apoptotic (%) [3]: 47%
Population Fragmented Nuclei (%) [3]: 11%
Population Healthy Nuclei (%) [3]: 72%
Population Hoechst High Intensity Objects (%) [3]: 11%
Population Membrane Permeable-Phenotype (%) [3]: 4%
Population Mitochondria Different-Phenotype (%) [3]: 52%
Population Mitotic Cells (%) [3]: 52%
Population Normal (%) [3]: 88%
Population Pyknosed Nuclei (%) [3]: 15%
Population Tubulin-Different-Phenotype (%) [3]: 89%
Total Cell Count [3]: 96
Population Apoptotic (%) [4]: 0%
Population Fragmented Nuclei (%) [4]: 6%
Population Healthy Nuclei (%) [4]: 81%
Population Hoechst High Intensity Objects (%) [4]: 13%
Population Membrane Permeable-Phenotype (%) [4]: 13%
Population Mitochondria Different-Phenotype (%) [4]: 63%
Population Mitotic Cells (%) [4]: 100%
Population Normal (%) [4]: 86%
Population Pyknosed Nuclei (%) [4]: 11%
Population Tubulin-Different-Phenotype (%) [4]: 58%
Total Cell Count [4]: 62
Population Apoptotic (%) [5]: 53%
Population Fragmented Nuclei (%) [5]: 9%
Population Healthy Nuclei (%) [5]: 78%
Population Hoechst High Intensity Objects (%) [5]: 6%
Population Membrane Permeable-Phenotype (%) [5]: 10%
Population Mitochondria Different-Phenotype (%) [5]: 28%
Population Mitotic Cells (%) [5]: 46%
Population Normal (%) [5]: 93%
Population Pyknosed Nuclei (%) [5]: 12%
Population Tubulin-Different-Phenotype (%) [5]: 21%
Total Cell Count [5]: 453
Population Apoptotic (%) [6]: 50%
Population Fragmented Nuclei (%) [6]: 5%
Population Healthy Nuclei (%) [6]: 88%
Population Membrane Permeable-Phenotype (%) [6]: 6%
Population Mitochondria Different-Phenotype (%) [6]: 19%
Population Mitotic Cells (%) [6]: 50%
Population Pyknosed Nuclei (%) [6]: 5%
Population Tubulin-Different-Phenotype (%) [6]: 9%
Total Cell Count [6]: 281
Population Apoptotic (%) [7]: 56%
Population Fragmented Nuclei (%) [7]: 14%
Population Healthy Nuclei (%) [7]: 61%
Population Hoechst High Intensity Objects (%) [7]: 6%
Population Membrane Permeable-Phenotype (%) [7]: 15%
Population Mitochondria Different-Phenotype (%) [7]: 61%
Population Mitotic Cells (%) [7]: 43%
Population Normal (%) [7]: 93%
Population Pyknosed Nuclei (%) [7]: 23%
Population Tubulin-Different-Phenotype (%) [7]: 79%
Total Cell Count [7]: 112
Population Apoptotic (%) [8]: 83%
Population Fragmented Nuclei (%) [8]: 13%
Population Healthy Nuclei (%) [8]: 73%
Population Hoechst High Intensity Objects (%) [8]: 10%
Population Membrane Permeable-Phenotype (%) [8]: 6%
Population Mitochondria Different-Phenotype (%) [8]: 57%
Population Mitotic Cells (%) [8]: 16%
Population Normal (%) [8]: 90%
Population Pyknosed Nuclei (%) [8]: 13%
Population Tubulin-Different-Phenotype (%) [8]: 51%
Total Cell Count [8]: 75
Population Apoptotic (%) [9]: 52%
Population Fragmented Nuclei (%) [9]: 10%
Population Healthy Nuclei (%) [9]: 77%
Population Membrane Permeable-Phenotype (%) [9]: 3%
Population Mitochondria Different-Phenotype (%) [9]: 23%
Population Mitotic Cells (%) [9]: 47%
Population Pyknosed Nuclei (%) [9]: 11%
Population Tubulin-Different-Phenotype (%) [9]: 23%
Total Cell Count [9]: 499
Population Apoptotic (%) [10]: 25%
Population Fragmented Nuclei (%) [10]: 4%
Population Healthy Nuclei (%) [10]: 87%
Population Hoechst High Intensity Objects (%) [10]: 6%
Population Membrane Permeable-Phenotype (%) [10]: 10%
Population Mitochondria Different-Phenotype (%) [10]: 26%
Population Mitotic Cells (%) [10]: 75%
Population Normal (%) [10]: 93%
Population Pyknosed Nuclei (%) [10]: 7%
Population Tubulin-Different-Phenotype (%) [10]: 22%
Total Cell Count [10]: 259
Population Apoptotic (%) [11]: 82%
Population Fragmented Nuclei (%) [11]: 23%
Population Healthy Nuclei (%) [11]: 47%
Population Hoechst High Intensity Objects (%) [11]: 6%
Population Membrane Permeable-Phenotype (%) [11]: 20%
Population Mitochondria Different-Phenotype (%) [11]: 44%
Population Mitotic Cells (%) [11]: 17%
Population Normal (%) [11]: 93%
Population Pyknosed Nuclei (%) [11]: 29%
Population Tubulin-Different-Phenotype (%) [11]: 76%
Total Cell Count [11]: 160
Population Apoptotic (%) [12]: 69%
Population Fragmented Nuclei (%) [12]: 13%
Population Healthy Nuclei (%) [12]: 60%
Population Hoechst High Intensity Objects (%) [12]: 13%
Population Membrane Permeable-Phenotype (%) [12]: 41%
Population Mitochondria Different-Phenotype (%) [12]: 61%
Population Mitotic Cells (%) [12]: 30%
Population Normal (%) [12]: 86%
Population Pyknosed Nuclei (%) [12]: 25%
Population Tubulin-Different-Phenotype (%) [12]: 58%
Total Cell Count [12]: 115

CC(C)OC(=O)N1CCC(Oc2ncnc3c2cnn3-c2ccc(S(C)(=O)=O)cc2F)CC1
Population Apoptotic (%) [1]: 57%
Population Fragmented Nuclei (%) [1]: 11%
Population Healthy Nuclei (%) [1]: 80%
Population Hoechst High Intensity Objects (%) [1]: 6%
Population Membrane Permeable-Phenotype (%) [1]: 6%
Population Mitochondria Different-Phenotype (%) [1]: 8%
Population Mitotic Cells (%) [1]: 42%
Population Normal (%) [1]: 93%
Population Pyknosed Nuclei (%) [1]: 7%
Population Tubulin-Different-Phenotype (%) [1]: 12%
Total Cell Count [1]: 95
Population Apoptotic (%) [2]: 33%
Population Fragmented Nuclei (%) [2]: 5%
Population Healthy Nuclei (%) [2]: 91%
Population Hoechst High Intensity Objects (%) [2]: 7%
Population Membrane Permeable-Phenotype (%) [2]: 4%
Population Mitotic Cells (%) [2]: 66%
Population Normal (%) [2]: 92%
Population Pyknosed Nuclei (%) [2]: 3%
Population Tubulin-Different-Phenotype (%) [2]: 7%
Total Cell Count [2]: 97
Population Apoptotic (%) [3]: 20%
Population Fragmented Nuclei (%) [3]: 11%
Population Healthy Nuclei (%) [3]: 77%
Population Hoechst High Intensity Objects (%) [3]: 6%
Population Membrane Permeable-Phenotype (%) [3]: 6%
Population Mitochondria Different-Phenotype (%) [3]: 19%
Population Mitotic Cells (%) [3]: 79%
Population Normal (%) [3]: 93%
Population Pyknosed Nuclei (%) [3]: 11%
Population Tubulin-Different-Phenotype (%) [3]: 24%
Total Cell Count [3]: 221
Population Apoptotic (%) [4]: 18%
Population Fragmented Nuclei (%) [4]: 5%
Population Membrane Permeable-Phenotype (%) [4]: 0%
Population Mitochondria Different-Phenotype (%) [4]: 5%
Population Mitotic Cells (%) [4]: 81%
Population Pyknosed Nuclei (%) [4]: 16%
Population Tubulin-Different-Phenotype (%) [4]: 28%
Total Cell Count [4]: 72
Population Apoptotic (%) [5]: 57%
Population Fragmented Nuclei (%) [5]: 10%
Population Healthy Nuclei (%) [5]: 83%
Population Hoechst High Intensity Objects (%) [5]: 6%
Population Membrane Permeable-Phenotype (%) [5]: 5%
Population Mitochondria Different-Phenotype (%) [5]: 5%
Population Mitotic Cells (%) [5]: 42%
Population Normal (%) [5]: 93%
Population Pyknosed Nuclei (%) [5]: 6%
Population Tubulin-Different-Phenotype (%) [5]: 11%
Total Cell Count [5]: 123
Population Apoptotic (%) [6]: 50%
Population Fragmented Nuclei (%) [6]: 4%
Population Healthy Nuclei (%) [6]: 86%
Population Hoechst High Intensity Objects (%) [6]: 2%
Population Mitochondria Different-Phenotype (%) [6]: 4%
Population Mitotic Cells (%) [6]: 50%
Population Normal (%) [6]: 97%
Population Pyknosed Nuclei (%) [6]: 8%
Population Tubulin-Different-Phenotype (%) [6]: 9%
Total Cell Count [6]: 116
Population Apoptotic (%) [7]: 20%
Population Fragmented Nuclei (%) [7]: 10%
Population Healthy Nuclei (%) [7]: 79%
Population Hoechst High Intensity Objects (%) [7]: 4%
Population Membrane Permeable-Phenotype (%) [7]: 1%
Population Mitochondria Different-Phenotype (%) [7]: 14%
Population Mitotic Cells (%) [7]: 79%
Population Normal (%) [7]: 95%
Population Pyknosed Nuclei (%) [7]: 10%
Population Tubulin-Different-Phenotype (%) [7]: 13%
Total Cell Count [7]: 248
Population Apoptotic (%) [8]: 33%
Population Fragmented Nuclei (%) [8]: 5%
Population Healthy Nuclei (%) [8]: 87%
Population Hoechst High Intensity Objects (%) [8]: 2%
Population Mitochondria Different-Phenotype (%) [8]: 2%
Population Mitotic Cells (%) [8]: 66%
Population Normal (%) [8]: 97%
Population Pyknosed Nuclei (%) [8]: 6%
Population Tubulin-Different-Phenotype (%) [8]: 31%
Total Cell Count [8]: 93
Population Apoptotic (%) [9]: 27%
Population Fragmented Nuclei (%) [9]: 6%
Population Healthy Nuclei (%) [9]: 83%
Population Hoechst High Intensity Objects (%) [9]: 4%
Population Membrane Permeable-Phenotype (%) [9]: 1%
Population Mitotic Cells (%) [9]: 72%
Population Normal (%) [9]: 95%
Population Pyknosed Nuclei (%) [9]: 9%
Population Tubulin-Different-Phenotype (%) [9]: 5%
Total Cell Count [9]: 193
Population Apoptotic (%) [10]: 30%
Population Fragmented Nuclei (%) [10]: 5%
Population Healthy Nuclei (%) [10]: 88%
Population Hoechst High Intensity Objects (%) [10]: 2%
Population Membrane Permeable-Phenotype (%) [10]: 7%
Population Mitochondria Different-Phenotype (%) [10]: 10%
Population Mitotic Cells (%) [10]: 69%
Population Normal (%) [10]: 97%
Population Pyknosed Nuclei (%) [10]: 6%
Population Tubulin-Different-Phenotype (%) [10]: 9%
Total Cell Count [10]: 199
Population Apoptotic (%) [11]: 35%
Population Fragmented Nuclei (%) [11]: 5%
Population Healthy Nuclei (%) [11]: 82%
Population Hoechst High Intensity Objects (%) [11]: 2%
Population Membrane Permeable-Phenotype (%) [11]: 2%
Population Mitochondria Different-Phenotype (%) [11]: 13%
Population Mitotic Cells (%) [11]: 64%
Population Normal (%) [11]: 97%
Population Pyknosed Nuclei (%) [11]: 11%
Population Tubulin-Different-Phenotype (%) [11]: 8%
Total Cell Count [11]: 324
Population Apoptotic (%) [12]: 40%
Population Fragmented Nuclei (%) [12]: 3%
Population Healthy Nuclei (%) [12]: 92%
Population Hoechst High Intensity Objects (%) [12]: 1%
Population Mitochondria Different-Phenotype (%) [12]: 12%
Population Mitotic Cells (%) [12]: 60%
Population Normal (%) [12]: 98%
Population Pyknosed Nuclei (%) [12]: 3%
Population Tubulin-Different-Phenotype (%) [12]: 37%
Total Cell Count [12]: 157
